Laboratory results: ChEMBL document CHEMBL3621051, “Design and synthesis of 4-benzyl-1-(2H)-phthalazinone derivatives as novel androgen receptor antagonists” (Eur J Med Chem, 2015)
Active and inactive are the calls of the source. The calls are words filed in the database; no cut-off is given here.

Assays:
[1] = target: T1, Androgen receptor (Homo sapiens) (UniProt P10275); assay: Agonist activity at wild type AR expressed in […] SC cells assessed as effect on cell proliferation by WST-8 assay; assay type: cell-based
T1 sequence (whole entry): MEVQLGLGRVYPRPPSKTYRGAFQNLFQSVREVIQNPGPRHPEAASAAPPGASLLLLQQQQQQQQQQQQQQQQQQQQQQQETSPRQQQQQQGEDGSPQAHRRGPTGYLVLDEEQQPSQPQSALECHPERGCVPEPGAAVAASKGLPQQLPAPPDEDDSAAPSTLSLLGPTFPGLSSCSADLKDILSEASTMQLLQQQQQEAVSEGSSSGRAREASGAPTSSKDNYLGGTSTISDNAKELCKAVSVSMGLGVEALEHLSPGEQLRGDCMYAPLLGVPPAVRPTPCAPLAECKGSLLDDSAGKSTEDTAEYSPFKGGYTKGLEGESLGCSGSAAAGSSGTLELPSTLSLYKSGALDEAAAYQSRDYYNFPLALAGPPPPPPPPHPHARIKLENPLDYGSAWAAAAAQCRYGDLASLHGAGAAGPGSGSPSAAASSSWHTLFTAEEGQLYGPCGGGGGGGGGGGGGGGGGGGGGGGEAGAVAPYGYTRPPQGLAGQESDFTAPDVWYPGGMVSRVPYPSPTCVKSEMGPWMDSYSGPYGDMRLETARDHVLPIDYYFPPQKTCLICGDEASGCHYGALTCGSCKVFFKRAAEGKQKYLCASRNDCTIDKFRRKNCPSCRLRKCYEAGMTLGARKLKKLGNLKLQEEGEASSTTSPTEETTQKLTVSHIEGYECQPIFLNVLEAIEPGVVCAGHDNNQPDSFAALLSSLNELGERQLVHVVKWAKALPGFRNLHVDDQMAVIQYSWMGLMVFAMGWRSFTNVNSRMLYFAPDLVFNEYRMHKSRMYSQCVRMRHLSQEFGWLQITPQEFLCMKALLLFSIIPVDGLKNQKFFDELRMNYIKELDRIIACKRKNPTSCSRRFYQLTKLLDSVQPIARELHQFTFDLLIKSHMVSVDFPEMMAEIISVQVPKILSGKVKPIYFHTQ

Androgen receptor = target: T2, Androgen receptor (Homo sapiens, UniProt P10275); assay: Displacement of [3H]-DHT from human GST fused AR-LBD (627 to 919 amino acids) transfected in Escherichia coli HB 101 after 15 hrs by liquid scintillation counting assay
T2 sequence (P10275 whole entry): T1 sequence (whole entry)
How it was run: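 Crude sonicated lysate in TEGDM was diluted to 0.3-0.5 mg/mL protein. Incubation was in the dark at 4°C for 15 h with 4 nM [3H]-DHT and 1 µM triamcinolone acetonide (final). Free ligand was removed with dextran/γ-globulin-coated charcoal, and the supernatant counted by liquid scintillation; ≥duplicate.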

PC-3 = assay: Cytotoxicity against androgen-independent human PC3 cells assessed as inhibition of cell proliferation after 3 days by WST-8 assay; assay type: functional, cell-based

O=c1[nH]nc(Cc2ccccc2)c2ccccc12
Activity [1]: inactive

O=C(Nc1ccccc1Cc1n[nH]c(=O)c2ccccc12)C(F)(F)F
Activity [1]: inactive

O=c1[nH]nc(Cc2c(Cl)cccc2Cl)c2ccccc12
IC50 (Androgen receptor): 10.9 µM | inhibition (PC-3): inactive | Activity [1]: inactive

Cc1cccc(C)c1Cc1n[nH]c(=O)c2ccccc12
IC50 (Androgen receptor): 84.3 µM | inhibition (PC-3): inactive | Activity [1]: inactive

CC(=O)Nc1ccc(Cc2n[nH]c(=O)c3ccccc23)cc1
Activity [1]: inactive

O=c1[nH]nc(Cc2c(Cl)ccc(Cl)c2Cl)c2ccccc12
IC50 (Androgen receptor): 56.7 µM | inhibition (PC-3): inactive | Activity [1]: inactive

CNc1ccc(Cc2n[nH]c(=O)c3ccccc23)cc1
Activity [1]: inactive

O=[N+]([O-])c1ccc(Cc2nnc(O)c3ccccc23)cc1
Activity [1]: inactive

CN(C)c1ccccc1Cc1n[nH]c(=O)c2ccccc12
Activity [1]: inactive

O=c1[nH]nc(Cc2ccccc2[N+](=O)[O-])c2ccccc12
IC50 (Androgen receptor): > 100 µM | inhibition (PC-3): inactive | Activity [1]: inactive

O=c1[nH]nc(Cc2ccccc2C(F)(F)F)c2ccccc12
Activity [1]: inactive

CCNc1ccc(Cc2n[nH]c(=O)c3ccccc23)cc1
Activity [1]: inactive

Nc1ccccc1Cc1n[nH]c(=O)c2ccccc12
IC50 (Androgen receptor): 45.2 µM | inhibition (PC-3): inactive | Activity [1]: inactive

O=C(O)c1ccccc1Cc1n[nH]c(=O)c2ccccc12
Activity [1]: inactive

COc1ccccc1Cc1n[nH]c(=O)c2ccccc12
Activity [1]: inactive

Nc1ccc(Cc2n[nH]c(=O)c3ccccc23)cc1
Activity [1]: inactive

O=C(Nc1ccc(Cc2n[nH]c(=O)c3ccccc23)cc1)C(F)(F)F
Activity [1]: inactive

Cc1ccccc1Cc1n[nH]c(=O)c2ccccc12
Activity [1]: inactive

O=c1[nH]nc(Cc2c(F)cccc2F)c2ccccc12
Activity [1]: inactive

CNc1ccccc1Cc1n[nH]c(=O)c2ccccc12
Activity [1]: inactive

Oc1nnc(Cc2ccccc2Cl)c2ccccc12
IC50 (Androgen receptor): 85.4 µM | inhibition (PC-3): inactive | Activity [1]: inactive

CCNc1ccccc1Cc1n[nH]c(=O)c2ccccc12
Activity [1]: inactive

CCN(CC)c1ccc(Cc2n[nH]c(=O)c3ccccc23)cc1
Activity [1]: inactive

CCN(CC)c1ccccc1Cc1n[nH]c(=O)c2ccccc12
Activity [1]: inactive

CS(=O)(=O)Nc1ccccc1Cc1n[nH]c(=O)c2ccccc12
Activity [1]: inactive

O=c1[nH]nc(Cc2ccccc2F)c2ccccc12
Activity [1]: inactive

CS(=O)(=O)Nc1ccc(Cc2n[nH]c(=O)c3ccccc23)cc1
Activity [1]: inactive

CN(C)c1ccc(Cc2n[nH]c(=O)c3ccccc23)cc1
Activity [1]: inactive

CC(C)(O)C(=O)Nc1ccc([N+](=O)[O-])c(C(F)(F)F)c1
Activity [1]: inactive

CC(=O)Nc1ccccc1Cc1n[nH]c(=O)c2ccccc12
Activity [1]: inactive
